Measurements gathered from unrelated publications.
Each line is one published result; the experiments were not run side by side.
HTR2A: 5-hydroxytryptamine receptor 2A (HTR2A, Homo sapiens, UniProt P28223)
EDNRA: Endothelin-1 receptor (EDNRA, Homo sapiens, UniProt P25101)
PROC: Vitamin K-dependent protein C (PROC, Homo sapiens, UniProt P04070)

With `c1ccc(C(NCCNC(c2ccccc2)c2ccccc2)c2ccccc2)cc1` the inhibition was 0% (cGMP-specific 3',5'-cyclic phosphodiesterase (PDE5A, Homo sapiens, UniProt O76074); enzyme activity; inhibitor; 10 µM).
For `OC[C@@]12C[C@@H]1[C@@H](n1cnc3c(NC(C4CCCC4)C4CCCC4)nc(Cl)nc31)[C@H](O)[C@@H]2O`, the inhibition was 22% (HTR2A; ligand displacement; radioligand; 10 µM).
`CCN(CC)CCCC[C@H](NC(=O)[C@H](CC(C)C)NC(=O)[C@H](C)NC(=O)[C@H](Cc1ccccc1)NC(=O)c1ccc(C(C)(C)C)cc1)C(=O)N[C@@H](CO)C(=O)OC` gave an inhibition of -2% (Adenosine receptor A2a (ADORA2A, Homo sapiens, UniProt P29274); ligand displacement; radioligand; 10 µM).
For `CC(C)Cn1cnc2c(N)nc3ccccc3c21`, the inhibition was 8% (EDNRA; ligand displacement; radioligand; 10 µM).
With `CC(C)=CCC[C@]1(C)C=Cc2c(O)c3c(c(CC=C(C)C)c2O1)O[C@]12C(=C[C@@H]4C[C@H]1C(C)(C)O[C@@]2(C/C=C(/C)C(=O)O)C4=O)C3=O` the inhibition was -8% (Histone-lysine N-methyltransferase EHMT1 (EHMT1, Homo sapiens, UniProt Q9H9B1); cell-free assay; 10 µM).
For `N=C(N)c1ccc2cc(OC(=O)c3ccc(N=C(N)N)cc3)ccc2c1`, the inhibition was 4% (Caspase-6 (CASP6, Homo sapiens, UniProt P55212); enzyme activity; inhibitor; 10 µM).
`CC(C)N1CCC[C@H]1CNC(=O)c1cn(C2CCCC2)c(=O)c2c1c1ccccc1n2C` has an inhibition of 11% (EDNRA; ligand displacement; radioligand; 10 µM).
`COCc1c(-c2cc3cc(C)cc(OC)c3s2)c2c(N)ncnn2c1CN1CCNC(=O)C1` has an inhibition of 12% (EDNRA; ligand displacement; radioligand; 10 µM).
`Cn1cc(-c2cc(F)cc(N3CCn4c(cc5c4CCCC5)C3=O)c2CO)cc(Nc2ccc(N3CCN(C4COC4)CC3)cn2)c1=O` has an inhibition of 10% (Phosphatidylinositol 4-phosphate 3-kinase C2 domain-containing subunit beta (PIK3C2B, Homo sapiens, UniProt O00750); enzyme activity; inhibitor; 0.1 µM).
For `CCOC(=O)c1ccc(OC(=O)CCCCCNC(=N)N)cc1`, the inhibition was 99% (PROC; enzyme activity; inhibitor; 10 µM).
With `Cn1cc(-c2cccc(N3CCc4c(sc5c4CC(C)(C)C5)C3=O)c2CO)cc(Nc2ccncn2)c1=O` the inhibition was 5% (Sphingosine kinase 1 (SPHK1, Homo sapiens, UniProt Q9NYA1); enzyme activity; inhibitor; 1 µM).
The inhibition of `CN(CCN1CCC(OC(=O)Nc2ccccc2-c2ccccc2)CC1)C(=O)c1ccc(CN2CCC(C(N)=O)CC2)cc1` is reported as -2% (Corticotropin-releasing factor receptor 1 (Rattus norvegicus, UniProt P35353); ligand displacement; radioligand; 1 µM).
For `O=C(Nc1cccnn1)N1CCN([C@@H]2CCOc3cc(C(F)(F)F)ccc32)CC1`, the inhibition was 4% (Histamine H4 receptor (HRH4, Homo sapiens, UniProt Q9H3N8); cell-free assay; 20 µM).
For `[H]/N=C(/N)c1ccc(NCc2nc3cc(C(=O)N(CCC(=O)O)c4ccccn4)ccc3n2C)cc1`, the inhibition was 95% (PROC; enzyme activity; inhibitor; 20 µM).
The inhibition of `OC[C@@]12C[C@@H]1[C@@H](n1cnc3c(NC(C4CCCC4)C4CCCC4)nc(Cl)cc31)[C@H](O)[C@@H]2O` is reported as 1% (HTR2A; ligand displacement; radioligand; 10 µM).
The inhibition of `CC(C)[C@H](NC(=O)OCc1ccccc1)C(=O)N[C@@H](CCCN=C(N)N)C(=O)N1CCC[C@H]1C(=O)N[C@@H](CCCN=C(N)N)C(=O)CF` is reported as 9% (Mucosa-associated lymphoid tissue lymphoma translocation protein 1 (MALT1, Homo sapiens, UniProt Q9UDY8); enzyme activity; inhibitor; 1 nM).
The inhibition of `C#Cc1n[nH]c2c(-c3cn(C(C)c4ccccn4)c(=O)[nH]c3=O)cc(F)cc12` (stereo not shown) is reported as 0.9% (Cytoplasmic tyrosine-protein kinase BMX (BMX, Homo sapiens, UniProt P51813); enzyme activity; inhibitor; 1 µM).
`CN(C)C(=O)COC(=O)Cc1ccc(OC(=O)c2ccc(NC(=N)N)cc2)cc1` has an inhibition of 77% (PROC; enzyme activity; inhibitor; 10 µM).
With `Clc1ccc2c(C3CCN(CCc4c[nH]c5ccccc45)CC3)c[nH]c2c1` the inhibition was -12% (EDNRA; ligand displacement; radioligand; 10 µM).
